Results from ChEMBL document CHEMBL4011654, “Mitochondria-Targeted Lupane Triterpenoid Derivatives and Their Selective Apoptosis-Inducing Anticancer Mechanisms” (J Med Chem, 2017).

Tests used:
[1] = test system: K562; experiment: Cytotoxicity against human K562 cells assessed as cell growth inhibition after 48 hrs by MTT assay; format: functional, cell-based; conditions: K562, 48 h
How it was run: (§1)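 Suspension cells seeded at 5000/well (HL-60 in IMDM, K562 in RPMI, both with 10% FBS) and treated. MTT then added for 4 h at 37 °C; plates centrifuged at 3000 rpm for 30 min, medium removed, DMSO added, OD570 read. IC50 taken as concentration giving 50% growth inhibition; triplicate.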

[2] = test system: HepG2; experiment: Cytotoxicity against human HepG2 cells assessed as cell growth inhibition after 48 hrs by MTT assay; format: functional, cell-based; conditions: HepG2, 48 h
How it was run: (§2)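 Adherent cells seeded at 5000/well, left 16−24 h, then exposed 48 h at 37 °C, 5% CO2 in RPMI with 10% FBS. Medium refreshed, MTT added for 4 h at 37 °C, medium removed, formazan dissolved in DMSO, OD570 read. IC50 taken as concentration inhibiting growth by 50%; triplicate.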

[3] = test system: L02; experiment: Cytotoxicity against human HL-7702 cells assessed as cell growth inhibition after 48 hrs by MTT assay; format: cell-based; conditions: L02, 48 h; how it was run: as §2
[4] = test system: HL-60; experiment: Cytotoxicity against human HL60 cells assessed as cell growth inhibition after 48 hrs by MTT assay; format: functional, cell-based; conditions: HL-60, 48 h; how it was run: as §1
[5] = test system: A549; experiment: Cytotoxicity against human A549 cells assessed as cell growth inhibition after 48 hrs by MTT assay; format: functional, cell-based; conditions: A549, 48 h; how it was run: as §2
[6] = test system: ECa-109 cell line; experiment: Cytotoxicity against human ECA109 cells assessed as cell growth inhibition after 48 hrs by MTT assay; format: functional, cell-based; conditions: ECa-109, 48 h; how it was run: as §2

C=C(C)[C@@H]1CC[C@]2(C(=O)OCC)CC[C@]3(C)[C@H](CC[C@@H]4[C@@]5(C)CC[C@H](OC(=O)CCCC[P+](c6ccccc6)(c6ccccc6)c6ccccc6)C(C)(C)[C@@H]5CC[C@]43C)[C@@H]12
IC50 [1]: 4.03 µM
IC50 [2]: 4.54 µM
IC50 [3]: 7.85 µM
IC50 [4]: 2.75 µM
IC50 [5]: 4.79 µM
IC50 [6]: 6.04 µM

C=C(C)[C@@H]1CC[C@]2(COC(=O)CCCC[P+](c3ccccc3)(c3ccccc3)c3ccccc3)CC[C@]3(C)[C@H](CC[C@@H]4[C@@]5(C)CC[C@H](OC(C)=O)C(C)(C)[C@@H]5CC[C@]43C)[C@@H]12
IC50 [1]: 0.62 µM
IC50 [2]: 2.42 µM
IC50 [3]: 7.18 µM
IC50 [4]: 0.58 µM
IC50 [5]: 0.83 µM
IC50 [6]: 1.41 µM

C=C(C)[C@@H]1CC[C@]2(COC(=O)CCCC[P+](c3ccccc3)(c3ccccc3)c3ccccc3)CC[C@]3(C)[C@H](CC[C@@H]4[C@@]5(C)CC[C@H](OC=O)C(C)(C)[C@@H]5CC[C@]43C)[C@@H]12
IC50 [1]: 0.81 µM
IC50 [2]: 1.11 µM
IC50 [3]: 8.32 µM
IC50 [4]: 0.71 µM
IC50 [5]: 1.1 µM
IC50 [6]: 0.95 µM

O=C(O)CCCC[P+](c1ccccc1)(c1ccccc1)c1ccccc1
IC50 [1]: > 200 µM
IC50 [2]: 158 µM
IC50 [3]: > 200 µM
IC50 [4]: 118 µM
IC50 [5]: 172 µM
IC50 [6]: 112 µM
